Measured values: ChEMBL document CHEMBL2086393, “Haloenol pyranones and morpholinones as antineoplastic agents of prostate cancer” (Bioorg Med Chem Lett, 2012)
The source made the active and inactive calls. No cut-off for these calls is given here.

Key:
LNCaP [1] = experiment: Antineoplastic activity against human LNCAP cells after 72 hrs by MTT assay; type: functional, cell-based
Summary of the method: (§1)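 LNCaP and PC-3 human prostate cancer cells were exposed to compound for 24, 48 or 72 h, and growth was read as the change in MTT staining. IC50 was calculated from 3–5 experiments, each run in duplicate on separate cell passages.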

PC-3 [2] = experiment: Antineoplastic activity against human PC3 cells after 24 hrs by MTT assay; type: functional, cell-based; details: PC-3, 24 h; summary of the method: as §1
PC-3 [3] = experiment: Antineoplastic activity against human PC3 cells after 48 hrs by MTT assay; type: functional, cell-based; details: PC-3, 48 h; summary of the method: as §1
LNCaP [4] = experiment: Antineoplastic activity against human LNCAP cells after 24 hrs by MTT assay; type: functional, cell-based; summary of the method: as §1
PC-3 [5] = experiment: Antineoplastic activity against human PC3 cells after 72 hrs by MTT assay; type: functional, cell-based; details: PC-3, 72 h; summary of the method: as §1
LNCaP [6] = experiment: Antineoplastic activity against human LNCAP cells after 48 hrs by MTT assay; type: functional, cell-based; summary of the method: as §1
LNCaP [7] = experiment: Induction of necrosis in human LNCAP cells at 5 uM after 72 hrs by phase-contrast microscopic analysis; type: functional, cell-based
Summary of the method: (§2)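 LNCaP cells were treated at 5 μM for 72 h. Cells were inspected by eye under phase-contrast microscopy for changes in shape and differentiation, death, and signs of apoptosis or necrosis, compared with a DMSO vehicle control.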

Rattus norvegicus [8] = organism: Rattus norvegicus; experiment: Inhibition of iPLA2beta in rat kidney cytosol using arachidonoyl thio-phosphatidylcholine as substrate up to 100 uM after 0.5 hrs by spectrophotometry; type: tissue-based
Summary of the method: (§3)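 Cytosolic fractions were preincubated with compound at 0–100 μM for 0.5 h. Arachidonoyl thiophosphatidylcholine, a hydrolysable thioester probe of PLA2 activity, was then added to follow enzyme activity.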

LNCaP [9] = experiment: Induction of apoptosis in human LNCAP cells at 5 uM after 72 hrs by phase-contrast microscopic analysis; type: functional, cell-based; summary of the method: as §2
LNCaP [10] = experiment: Cell cycle arrest in human LNCAP cells assessed as increase in G1 phase cells at 5 uM after 24 hrs by PI-based flow cytometric analysis relative to control; type: functional
Summary of the method: (§4)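 LNCaP cells were treated for 24 h at 5 or 10 μM. Cells were stained with propidium iodide and analysed by flow cytometry for the percentages in G1, S and G2/M phases, compared with control.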

LNCaP [11] = experiment: Cell cycle arrest in human LNCAP cells assessed as decrease in G2/M phase cells at 5 uM after 24 hrs by PI-based flow cytometric analysis relative to control; type: functional; summary of the method: as §4
LNCaP [12] = experiment: Cell cycle arrest in human LNCAP cells assessed as increase in G1 phase cells at 10 uM after 24 hrs by PI-based flow cytometric analysis relative to control; type: functional; summary of the method: as §4
LNCaP [13] = experiment: Cell cycle arrest in human LNCAP cells assessed as decrease in S phase cells at 5 uM after 24 hrs by PI-based flow cytometric analysis relative to control; type: functional; summary of the method: as §4
LNCaP [14] = experiment: Cell cycle arrest in human LNCAP cells assessed as decrease in S phase cells at 10 uM after 24 hrs by PI-based flow cytometric analysis relative to control; type: functional; summary of the method: as §4
LNCaP [15] = experiment: Antineoplastic activity against human LNCAP cells at 5 to 13 uM by MTT assay; type: functional, cell-based; details: TDE = time-dependent effect; summary of the method: as §1
PC-3 [16] = experiment: Antineoplastic activity against human PC3 cells at 14 to 34 uM by MTT assay; type: functional, cell-based; details: TDE = time-dependent effect; summary of the method: as §1
LNCaP [17] = experiment: Cytotoxicity against human LNCAP cells assessed as change in cell differentiation at 5 uM after 72 hrs by phase-contrast microscopic analysis; type: functional, cell-based; summary of the method: as §2
LNCaP [18] = experiment: Cytotoxicity against human LNCAP cells assessed as change in cell shape at 5 uM after 72 hrs by phase-contrast microscopic analysis; type: functional, cell-based; summary of the method: as §2
LNCaP [19] = experiment: Cytotoxicity against human LNCAP cells assessed as cell death at 5 uM after 72 hrs by phase-contrast microscopic analysis; type: functional, cell-based; summary of the method: as §2
Rattus norvegicus [20] = organism: Rattus norvegicus; experiment: Inhibition of iPLA2beta in rat kidney cytosol using arachidonoyl thio-phosphatidylcholine as substrate after 0.5 hrs by spectrophotometry; type: tissue-based; summary of the method: as §3

Structure (SMILES)	IC50 (LNCaP [1])	IC50 (PC-3 [2])	IC50 (PC-3 [3])	IC50 (LNCaP [4])	IC50 (PC-3 [5])	IC50 (LNCaP [6])	Activity (LNCaP [7])	inhibition (Rattus norvegicus [8])	Activity (LNCaP [9])	Activity (LNCaP [10])	Activity (LNCaP [11])	Activity (LNCaP [12])	Activity (LNCaP [13])	Activity (LNCaP [14])	Activity (LNCaP [15])	Activity (PC-3 [16])	Activity (LNCaP [17])	Activity (LNCaP [18])	Activity (LNCaP [19])	inhibition (Rattus norvegicus [20])
O=C1CCC/C(=C\Br)O1	5 µM	19 µM	23 µM	10 µM	14 µM	5 µM	–	–	–	–	–	–	–	–	–	–	–	–	–	–
O=C1O/C(=C/Br)CC[C@H]1c1cccc2ccccc12	–	–	–	–	–	–	–	Active	–	–	–	–	–	–	–	–	–	–	–	–
C#CCN1CC(=O)O/C(=C/Br)C1	28 µM	13 µM	10 µM	25 µM	7 µM	29 µM	–	–	–	–	–	–	–	–	–	–	–	–	–	–
O=C1O/C(=C/Br)CCC1c1cccc2ccccc12 (racemic) [BROMOENOL LACTONE]	9 µM	34 µM	26 µM	13 µM	14 µM	5 µM	–	–	–	Active	Active	Active	Active	Active	tde	tde	inactive	inactive	inactive	Dose-dependent effect
O=C1O/C(=C/Br)CN(Cc2ccccc2)[C@H]1c1ccccc1	3 µM	4 µM	1 µM	3 µM	4 µM	4 µM	–	–	–	–	–	–	–	–	–	–	–	–	–	–
O=C1CCC/C(=C\I)O1	7 µM	32 µM	15 µM	9 µM	16 µM	5 µM	–	–	–	–	–	–	–	–	–	–	–	–	–	–
O=C1O/C(=C/Br)CCC1c1ccccc1 (racemic)	4 µM	27 µM	10 µM	31 µM	6 µM	5 µM	–	–	–	Active	Active	Active	Active	Active	–	–	inactive	inactive	inactive	Dose-dependent effect

The next lines start with results.

IC50 (LNCaP [1])	IC50 (PC-3 [2])	IC50 (PC-3 [3])	IC50 (LNCaP [4])	IC50 (PC-3 [5])	IC50 (LNCaP [6])	Structure (SMILES)	Activity (LNCaP [7])	inhibition (Rattus norvegicus [8])	Activity (LNCaP [9])	Activity (LNCaP [10])	Activity (LNCaP [11])	Activity (LNCaP [12])	Activity (LNCaP [13])	Activity (LNCaP [14])	Activity (LNCaP [15])	Activity (PC-3 [16])	Activity (LNCaP [17])	Activity (LNCaP [18])	Activity (LNCaP [19])	inhibition (Rattus norvegicus [20])
20 µM	21 µM	21 µM	26 µM	25 µM	23 µM	C#CCN1C/C(=C\I)OC(=O)[C@@H]1c1ccccc1	–	–	–	–	–	–	–	–	–	–	–	–	–	–
3 µM	8 µM	6 µM	6 µM	3 µM	6 µM	C#CCN1C/C(=C\Br)OC(=O)[C@H]1c1ccccc1	Active	inactive	Active	Active	Active	Active	Active	Active	–	–	–	–	–	–
3 µM	15 µM	13 µM	8 µM	5 µM	3 µM	C#CCN1C/C(=C\Br)OC(=O)[C@@H]1c1ccccc1	–	Active	–	Active	Active	Active	Active	Active	–	–	–	–	–	–
32 µM	33 µM	57 µM	41 µM	39 µM	26 µM	C#CCN1C/C(=C\Br)OC(=O)[C@@H]1Cc1ccccc1	–	–	–	–	–	–	–	–	–	–	–	–	–	–
